# Publication PMC5974556 (ChemistryOpen, 2018)
# Marks after values point to notes of the source that are not given here.
# Experiments:
# [1] = test system: Caco‐2 cells; assay: Mitochondria activity; assay type: cell-based; settings: Homo sapiens, Caco-2, 72 h, read-out: Caco‐2 IC50 MTT
# Outline: (§1)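 Cells kept in DMEM+glutamax with 1% NEAA, 1% P/S and 10% FBS at 37 °C, 10% CO2. Seeded 2×10^4 per well for 24 h, then exposed 72 h to test compound at various concentrations in serum-free medium, in triplicate. MTT (5 mg/mL in PBS) added for 2 h, formazan dissolved in DMSO, read at 570 nm. IC50 from % survival; doxorubicin control; MTT and SRB data pooled, mean ± SD, n≥6.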
# [2] = test system: HT‐29 cells; assay: Mitochondria activity; assay type: cell-based; settings: Homo sapiens, HT-29, 72 h, read-out: HT‐29 IC50 MTT
# Outline: as §1
# [3] = test system: HT‐29 cells; assay: Protein content; assay type: cell-based; settings: Homo sapiens, HT-29, 72 h, read-out: HT‐29 IC50 SRB
# Outline: (§2)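 Seeded 2×10^4 cells per well for 24 h, then treated with or without test compound for three days, in triplicate. Fixed with 50% TCA for 1 h at 4 °C, washed and dried. Stained 30 min at 4 °C with 0.4% sulforhodamine B in 1% acetic acid, rinsed with 1% acetic acid. Dye redissolved in Tris buffer, absorbance read at 490 nm. Doxorubicin control; MTT and SRB data pooled, mean ± SD, n≥6.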
# [4] = test system: HepG2 cells; assay: Intracellular ROS; assay type: cell-based; settings: Homo sapiens; for activity at 1 µM: HepG2, read-out: Intracellular ROS, percentage compared to the untreated control cells (ROS/SRB), HepG2, 1 μM; for activity at 10 µM: HepG2, read-out: Intracellular ROS, percentage compared to the untreated control cells (ROS/SRB), HepG2, 10 μM
# Outline: (§3)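 Cells grown in DMEM+glutamax with 1% NEAA, 1% P/S and 10% FBS at 37 °C, 10% CO2. Seeded at 2×10^4 cells/well for 24 h, then confluent cells were exposed to test compound at 1 or 10 µM in serum-free medium, with NAC as control. Cells were washed, loaded with DCFH-DA for 30 min, then kept 1 h in phenol red-free DMEM. Fluorescence read at ex 485/em 535 nm, normalised to same-well SRB protein (490 nm) and given as % of untreated cells. Mean ± SD, n≥3; two-tailed t-test with unequal variances.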
# [5] = Ferric reducing antioxidant power; settings: chemical antioxidant capacity, n=3
# Outline: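 FRAP reagent made from acetate buffer, TPTZ in ethanol and FeCl3·6H2O in dilute HCl, mixed 10:1:1, with TPTZ and iron solutions fresh daily. Sample mixed with reagent 1:9, absorbance read at 593 nm after 4 min. Values expressed as Trolox equivalents by linear regression on a Trolox standard curve; α-tocopherol positive control.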
# [6] = test system: EA.hy926 cells; assay: Mitochondria activity; assay type: cell-based; settings: Homo sapiens, EA.hy 926, 72 h, read-out: EA.hy926 IC50 MTT
# Outline: as §1
# [7] = test system: HT‐29 cells; assay: Intracellular ROS; assay type: cell-based; settings: Homo sapiens; for activity at 1 µM: HT-29, read-out: Intracellular ROS, percentage compared to the untreated control cells (ROS/SRB), HT‐29, 1 μM; for activity at 10 µM: HT-29, read-out: Intracellular ROS, percentage compared to the untreated control cells (ROS/SRB), HT‐29, 10 μM
# Outline: as §3
# [8] = test system: HepG2 cells; assay: Mitochondria activity; assay type: cell-based; settings: Homo sapiens, HepG2, 72 h, read-out: HepG2 IC50 MTT
# Outline: as §1
# [9] = Water solubility, shake flask method in 0.1 M phosphate buffer pH 6.8; assay type: physicochemical; settings: 37 °C, pH 6.8, aqueous buffer, thermodynamic from solid
# Outline: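 Excess solid added to 1 mL sodium phosphate buffer, pH 6.8. Two conditions: 90 min sonication at 37 °C, or 30 min sonication at 37 °C, 23 h shaking at 300 rpm, then 30 min sonication. Centrifuged 14000 rpm for 5 min, filtered (0.2 µm) at 37 °C and diluted in DMSO. Quantified by LC at maximum absorbance against standard curves; independent triplicates.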
# [10] = test system: HepG2 cells; assay: Protein content; assay type: cell-based; settings: Homo sapiens, HepG2, 72 h, read-out: HepG2 IC50 SRB
# Outline: as §2
# [11] = test system: EA.hy926 cells; assay: Protein content; assay type: cell-based; settings: Homo sapiens, EA.hy 926, 72 h, read-out: EA.hy926 IC50 SRB
# Outline: as §2
# [12] = test system: Caco‐2 cells; assay: Intracellular ROS; assay type: cell-based, human; settings: protein content normalization, mean±SD, n≥3
# Outline: as §3
# [13] = test system: Caco‐2 cells; assay: Protein content; assay type: cell-based; settings: Homo sapiens, Caco-2, 72 h, read-out: Caco‐2 IC50 SRB
# Outline: as §2
# [14] = test system: EA.hy926 cells; assay: Intracellular ROS; assay type: cell-based; settings: Homo sapiens; for activity at 1 µM: EA.hy 926, read-out: Intracellular ROS, percentage compared to the untreated control cells (ROS/SRB), EA.hy926, 1 μM; for activity at 10 µM: EA.hy 926, read-out: Intracellular ROS, percentage compared to the untreated control cells (ROS/SRB), EA.hy926, 10 μM
# Outline: as §3
# [15] = DPPH radical‐scavenging activity assay; settings: result in words
# Outline: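 DPPH diluted to 200 µM in MeOH and mixed with an equal volume of test compound in MeOH at various concentrations. Incubated 30 min in the dark at 30 °C, absorbance read at 515 nm. % inhibition corrected for sample absorbance without DPPH. EC50 from fit to the linear part of the curve. Trolox reference; at least three independent experiments.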
SMILES,IC50 [1],IC50 [8],solubility at 90 min [9],solubility at 24 h [9],IC50 [10],"Intracellular ROS, percentage compared to the untreated control cells (ROS/SRB), Caco‐2, 1 μM [12]",IC50 [13],"Intracellular ROS, percentage compared to the untreated control cells (ROS/SRB), Caco‐2, 10 μM [12]",IC50 [2],IC50 [3],activity at 1 µM [4],activity at 10 µM [4],FRAP [5],IC50 [6],activity at 1 µM [7],activity at 10 µM [7],IC50 [11],activity at 1 µM [14],activity at 10 µM [14],DPPH radical‐scavenging activity [15]
"O=C1C=C(/C=C/c2cccnc2)N(CCCO)C(c2cccnc2)C1 (centres unmarked) [6 f, (E)‐1‐(3‐Hydroxypropyl)‐2‐(pyridin‐3‐yl)‐6‐[2‐(pyridin‐3‐yl)vinyl]‐2,3‐dihydropyridin‐4(1H)‐one]",> 75 µM,> 75 µM,2460 ± 57.2 µM,5000 ± 137 µM,> 75 µM,100.5±2.4%,> 75 µM,,> 75 µM,> 75 µM,88.8 ± 10.4%,106 ± 13.1%,0.00 Trolox equiv per μM,> 75 µM,111 ± 8.1%,106 ± 4.1%,> 75 µM,101 ± 1.3%,106 ± 9.9%,
"O=C(/C=C(O)/C=C/c1cccnc1)/C=C/c1cccnc1 [compound 2, (1E,4Z,6E)‐5‐Hydroxy‐1,7‐di(pyridin‐3‐yl)hepta‐1,4,6‐trien‐3‐one]",6.9 ± 2.5 µM,8.3 ± 0.7 µM,12.4 ± 0.2 µM,9.2 ± 0.1 µM,10 ± 1.6 µM,104.8±15.1%,7.3 ± 3.1 µM,142.7±11.9^[b] %,8.2 ± 0.8 µM,6.1 ± 3.4 µM,99 ± 4.6%,90.4 ± 11.9%,0.03 Trolox equiv per μM,7.9 ± 1.9 µM,94 ± 4%,127 ± 7.9%,11.2 ± 2.8 µM,112 ± 1.6%,116 ± 3.3%,no activity

# The next lines start with results.
IC50 [1],IC50 [8],solubility at 90 min [9],solubility at 24 h [9],IC50 [10],"Intracellular ROS, percentage compared to the untreated control cells (ROS/SRB), Caco‐2, 1 μM [12]",IC50 [13],"Intracellular ROS, percentage compared to the untreated control cells (ROS/SRB), Caco‐2, 10 μM [12]",SMILES,IC50 [2],IC50 [3],activity at 1 µM [4],activity at 10 µM [4],FRAP [5],IC50 [6],activity at 1 µM [7],activity at 10 µM [7],IC50 [11],activity at 1 µM [14],activity at 10 µM [14],DPPH radical‐scavenging activity [15]
3.3 ± 0.3 µM,10 ± 1.7 µM,19 ± 0.2 µM,11.1 ± 0.1 µM,10.4 ± 1.5 µM,95.7±7.3%,2.1 ± 0.6 µM,110.3±6.5^[b] %,"O=C(/C=C(O)/C=C/c1c[nH]c2ccccc12)/C=C/c1c[nH]c2ccccc12 [compound 3, (1E,4Z,6E)‐5‐Hydroxy‐1,7‐di(1H‐indol‐3‐yl)hepta‐1,4,6‐trien‐3‐one]",11.5 ± 6.7 µM,15.3 ± 6.6 µM,129 ± 8%,382 ± 34%,0.27 Trolox equiv per μM,11.7 ± 4.6 µM,141 ± 21.3%,125 ± 12%,15.2 ± 5.9 µM,111 ± 7.5%,218 ± 20.3%,
7.5 ± 1.6 µM,8.2 ± 0.9 µM,84.8 ± 2.8 µM,74.2 ± 1.3 µM,9.8 ± 1.5 µM,110.2±9.5^[b] %,9.7 ± 0.6 µM,124.3±8.7^[c] %,"O=C(/C=C(O)/C=C/c1ccc[nH]1)/C=C/c1ccc[nH]1 [compound 4, (1E,4Z,6E)‐5‐Hydroxy‐1,7‐di(1H‐pyrrol‐2‐yl)hepta‐1,4,6‐trien‐3‐one]",8.9 ± 0.5 µM,9.6 ± 0.5 µM,75.6 ± 14.6%,121 ± 26.1%,0.79 Trolox equiv per μM,8.3 ± 0.9 µM,105 ± 6.3%,121 ± 8.7%,9 ± 2.2 µM,295 ± 38.5%,165 ± 18.9%,
28 ± 6.4 µM,20.3 ± 4.1 µM,2.9 ± 0.3 µM,2.6 µM,21.3 ± 4 µM,96.7±5.8%,33.1 ± 4.5 µM,95.8±2.5%,"COc1cc(/C=C/C(=O)CC(=O)/C=C/c2ccc(O)c(OC)c2)ccc1O [curcumin, reference compound]",23.4 ± 5.1 µM,20.3 ± 1.1 µM,95.9 ± 13.8%,84.2 ± 8.1%,1.11 Trolox equiv per μM,20 ± 5.9 µM,92.8 ± 5.8%,90.2 ± 6.1%,34.7 ± 10.5 µM,99.9 ± 6.4%,104 ± 7.6%,
